Here are results for one molecule from ChEMBL document CHEMBL4000211, “Discovery of novel polycyclic spiro-fused carbocyclicoxindole-based anticancer agents” (Eur J Med Chem, 2017).

Usually IC50 stands for the point on the concentration scale where inhibition reaches its midpoint.

Structures are written as SMILES.

Assay [1] has as its system HCT-116. Briefly: Cell cycle arrest in human HCT116 cells assessed as accumulation at S phase at 10 uM after 48 hrs by propidium iodide staining-based flow cytometric method (reference value: 34.83%). In kind it is functional. (In general: A flow cytometer gives signals particle by particle.)
Assay [2] deals with HCT-116. Briefly: Induction of apoptosis in human HCT116 cells assessed as viable cells at 7.5 uM after 48 hrs by annexin V-FITC/propidium iodide staining-based flow cytometric method (reference value: 95.05%). The assay is classed as functional. Conditions: HCT-116, 48 h, read-out: Activity. Put shortly: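 HCT116 cells seeded at 1×10⁶ cells/mL in 6-well plates for 24 h, then exposed to 0, 7.5, 10 or 12.5 μM for a further 24 h or 48 h. Cells washed twice in PBS, then stained with Annexin V-FITC plus PI (100 μg/mL stock) in binding buffer (10 mM HEPES, pH 7.4, 2.5 mM CaCl₂) for 30 min at room temperature in the dark. Early and late apoptotic fractions gated by flow cytometry.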

Assay [3] deals with HCT-116. Kind of assay: Cell cycle arrest in human HCT116 cells assessed as accumulation at G1 phase at 10 uM after 48 hrs by propidium iodide staining-based flow cytometric method (reference value: 40.75%). In kind it is functional.
The subject of assay [4] is HCT-116. Briefly: Cell cycle arrest in human HCT116 cells assessed as accumulation at G1 phase at 7.5 uM after 24 hrs by propidium iodide staining-based flow cytometric method (reference value: 43.79%). The assay is classed as functional.
In another assay the test system is NCI-H1299. Kind of assay: Antiproliferative activity against human NCI-H1299 cells after 48 hrs by MTT assay. The assay is classed as functional, cell-based. The conditions noted are these: NCI-H1299, 48 h. Put shortly: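 Cells seeded at 3×10³/well and grown 24 h, then exposed 48 h to six final concentrations, twofold steps down from 30. MTT (5 mg/mL) was added for 2–4 h at 37 °C. Supernatant was removed, formazan dissolved in DMSO, and OD read at 570 nm. Results are given as IC50, or as percent inhibition where IC50 exceeds the top concentration. At least three runs.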
A general note: Tetrazolium dyes change colour on reduction, which living cells bring about.

The test system of assay [5] is HCT-116. Kind of assay: Induction of apoptosis in human HCT116 cells assessed as early apoptotic cells at 7.5 uM after 48 hrs by annexin V-FITC/propidium iodide staining-based flow cytometric method (reference value: 1.6%). The assay is classed as functional.
The test system of assay [6] is HCT-116. Kind of assay: Induction of apoptosis in human HCT116 cells assessed as early apoptotic cells at 10 uM after 48 hrs by annexin V-FITC/propidium iodide staining-based flow cytometric method (reference value: 1.6%). In kind it is functional.

For the molecule `C[C@@H]1Oc2ccc3ccccc3c2[C@@H]2[C@@H]1C=C(C=O)[C@@H](C)[C@]21C(=O)Nc2ccccc21`, the Activity was determined as 18.5% in the assay on HCT-116 [1]; 82.32% in the assay with HCT-116 [3]; 46.1% in the assay on HCT-116 [4]; 4.18% with HCT-116 [5]; 27.48% in the assay with HCT-116 [6]. For the same molecule, the viability at 7.5 µM in the assay on HCT-116 [2] came to 91.7%. This molecule had a half-maximal inhibitory concentration (IC50) in the assay with NCI-H1299 of more than 30 µM.
